Measurements from ChEMBL document CHEMBL2021777 (J Med Chem, 2012).
Active and inactive are the calls of the source. No cut-off for these calls is given here.

Assays:
[1] = target: Neuronal acetylcholine receptor; alpha3/beta4 (Rattus norvegicus, UniProt P04757+P12392); test: Displacement of [3H] epibatidine from rat alpha3beta4 nAChR by beta scintillation counting; assay type: protein-complex assay
[2] = target: Neuronal acetylcholine receptor; alpha4/beta2 (Rattus norvegicus, UniProt P09483+P12390); test: Displacement of [3H] epibatidine from rat alpha4beta2 nAChR by beta scintillation counting; assay type: protein-complex assay
[3] = target: Neuronal acetylcholine receptor; alpha4/beta4 (Rattus norvegicus, UniProt P09483+P12392); test: Displacement of [3H] epibatidine from rat alpha4beta4 nAChR by beta scintillation counting; assay type: protein-complex assay
[4] = target: Neuronal acetylcholine receptors; alpha-3/beta-4, alpha-5, beta-2 (Homo sapiens) (UniProt P17787+P30926+P32297+P30532); test: Antagonist activity at alpha3beta4alpha5beta2 in human SH-SY5Y cells at 10 uM by 86Rb+ flux assay; assay type: functional, cell-based
Summary of the method: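 Human neuroblastoma SH-SY5Y cells endogenously express α3β4* nAChRs (α3, β4, probably α5, sometimes β2); their α7 receptors give no signal under these conditions. Cells were kept at low passage (1−26 from frozen stocks). Function was read as 86Rb+ efflux, with agonist and antagonist modes tested up to 10 μM.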

[5] = target: 5-hydroxytryptamine receptor 1E (Homo sapiens) (UniProt P28566); test: Displacement of [3H]5-HT from 5-HT1E at 10 uM
[6] = target: T1, 5-hydroxytryptamine receptor 2C (Homo sapiens) (UniProt P28335); test: Displacement of [3H]Mesulergine from 5-HT2C at 10 uM
T1 sequence (whole entry): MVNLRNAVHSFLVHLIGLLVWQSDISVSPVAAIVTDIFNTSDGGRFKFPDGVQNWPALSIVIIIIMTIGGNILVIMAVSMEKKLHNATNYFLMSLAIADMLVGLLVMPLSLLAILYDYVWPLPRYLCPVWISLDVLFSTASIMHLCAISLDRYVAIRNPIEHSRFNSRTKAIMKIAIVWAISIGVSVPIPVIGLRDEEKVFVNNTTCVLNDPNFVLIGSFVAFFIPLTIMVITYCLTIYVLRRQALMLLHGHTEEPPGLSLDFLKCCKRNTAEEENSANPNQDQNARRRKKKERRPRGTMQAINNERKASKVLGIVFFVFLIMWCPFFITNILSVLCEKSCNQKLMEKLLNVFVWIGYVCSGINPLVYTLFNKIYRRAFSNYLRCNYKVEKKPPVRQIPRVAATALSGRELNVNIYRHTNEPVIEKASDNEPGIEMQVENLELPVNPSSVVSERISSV

[7] = target: D(1B) dopamine receptor (Homo sapiens) (UniProt P21918); test: Displacement of [3H][…] from D5 at 10 uM
[8] = target: T2, Alpha-1A adrenergic receptor (Homo sapiens) (UniProt P35348); test: Displacement of [3H]Prazosin from alpha1A adrenergic receptor at 10 uM
T2 sequence (whole entry): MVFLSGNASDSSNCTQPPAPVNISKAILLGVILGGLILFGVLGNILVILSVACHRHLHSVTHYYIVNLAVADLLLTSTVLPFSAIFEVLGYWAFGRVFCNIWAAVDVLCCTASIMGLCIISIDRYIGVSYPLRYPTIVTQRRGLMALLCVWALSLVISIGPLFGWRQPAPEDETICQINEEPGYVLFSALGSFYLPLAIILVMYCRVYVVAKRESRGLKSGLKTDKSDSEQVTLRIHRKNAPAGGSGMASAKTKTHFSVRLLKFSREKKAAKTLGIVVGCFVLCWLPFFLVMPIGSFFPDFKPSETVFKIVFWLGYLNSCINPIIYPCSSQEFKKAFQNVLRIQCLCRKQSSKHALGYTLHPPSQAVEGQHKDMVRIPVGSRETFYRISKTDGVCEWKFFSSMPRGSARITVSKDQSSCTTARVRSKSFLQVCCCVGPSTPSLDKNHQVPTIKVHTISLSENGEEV

[9] = target: T3, Alpha-2A adrenergic receptor (Homo sapiens) (UniProt P08913); test: Displacement of [3H]Clonidine from alpha2A adrenergic receptor at 10 uM
T3 sequence (whole entry): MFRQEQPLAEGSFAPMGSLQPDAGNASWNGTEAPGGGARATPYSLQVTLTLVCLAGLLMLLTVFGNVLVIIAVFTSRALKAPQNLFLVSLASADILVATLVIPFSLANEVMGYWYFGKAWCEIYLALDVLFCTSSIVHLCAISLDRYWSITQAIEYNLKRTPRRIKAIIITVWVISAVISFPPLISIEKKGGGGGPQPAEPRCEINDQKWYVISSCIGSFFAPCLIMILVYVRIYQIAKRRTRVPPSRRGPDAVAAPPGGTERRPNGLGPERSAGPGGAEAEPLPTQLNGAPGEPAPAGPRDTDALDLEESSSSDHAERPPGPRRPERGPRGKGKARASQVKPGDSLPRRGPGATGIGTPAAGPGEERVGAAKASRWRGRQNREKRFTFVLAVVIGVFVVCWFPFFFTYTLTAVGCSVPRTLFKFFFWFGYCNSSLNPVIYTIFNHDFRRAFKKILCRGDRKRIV

[10] = target: Beta-1 adrenergic receptor (Homo sapiens) (UniProt P08588); test: Displacement of [125I]Iodopindolol from beta1 adrenergic receptor at 10 uM
[11] = target: Kappa-type opioid receptor (Homo sapiens) (UniProt P41145); test: Displacement of [3H]U69593 from kappa opioid receptor at 10 uM
[12] = Metabolic stability in mouse liver microsomes assessed as compound remaining at 1 uM after 1 hr; assay type: ADME, Microsome; details: read-out: Stability
Summary of the method: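 Compound at 1 μM incubated for 1 h with human or mouse liver microsomes; percent of parent remaining unchanged.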

[13] = Inhibition of CYP1A up to 10 uM; assay type: ADME
Summary of the method: (§1)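 Percent inhibition of CYP isoforms (CYP1A, CYP2C9, CYP2C19, CYP2D6, CYP3A; CYP1A2 reported) with test compound at concentrations up to 10 μM.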

[14] = Inhibition of CYP3A up to 10 uM; assay type: ADME; summary of the method: as §1
Cytochrome P450 1A2 = Cytochrome P450 1A2 (Homo sapiens, UniProt P05177); test: Inhibition of CYP1A2 up to 10 uM; assay type: ADME; summary of the method: as §1
[15] = target: 5-hydroxytryptamine receptor 1D (Homo sapiens) (UniProt P28221); test: Displacement of [3H][…] from 5-HT1D at 10 uM
[16] = target: 5-hydroxytryptamine receptor 2A (Homo sapiens) (UniProt P28223); test: Displacement of [3H]Ketanserin from 5-HT2A at 10 uM
[17] = Displacement of [3H]Baclofen from GABA-B at 10 uM
[18] = target: Metabotropic glutamate receptor 5 (Homo sapiens) (UniProt P41594); test: Displacement of [3H]MPEP from mGluR5 at 10 uM
[19] = target: Sodium-dependent serotonin transporter (Homo sapiens) (UniProt P31645); test: Displacement of [3H]Citalopram from SERT at 10 uM
[20] = target: Cannabinoid receptor 1 (Homo sapiens) (UniProt P21554); test: Displacement of [3H]CP55940 from CB1 receptor at 10 uM
[21] = Displacement of radioligand from oxytocin receptor; details: concentration not given here

Neuronal acetylcholine receptor; alpha3/beta4, sequence (P04757 whole entry): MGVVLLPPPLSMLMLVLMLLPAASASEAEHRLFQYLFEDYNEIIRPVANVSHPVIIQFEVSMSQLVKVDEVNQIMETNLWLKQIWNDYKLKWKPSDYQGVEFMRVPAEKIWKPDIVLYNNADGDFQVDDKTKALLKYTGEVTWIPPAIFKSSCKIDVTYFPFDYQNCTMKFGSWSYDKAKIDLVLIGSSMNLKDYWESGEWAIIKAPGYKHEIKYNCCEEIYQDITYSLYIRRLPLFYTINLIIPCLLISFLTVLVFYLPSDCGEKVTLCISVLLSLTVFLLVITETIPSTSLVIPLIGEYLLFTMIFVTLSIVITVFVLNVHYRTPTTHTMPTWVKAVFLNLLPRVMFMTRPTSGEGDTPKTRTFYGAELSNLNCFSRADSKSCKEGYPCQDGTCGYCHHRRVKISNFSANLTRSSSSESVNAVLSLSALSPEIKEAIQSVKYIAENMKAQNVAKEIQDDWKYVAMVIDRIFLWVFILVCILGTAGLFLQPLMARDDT
Neuronal acetylcholine receptor; alpha3/beta4, sequence (P12392 whole entry): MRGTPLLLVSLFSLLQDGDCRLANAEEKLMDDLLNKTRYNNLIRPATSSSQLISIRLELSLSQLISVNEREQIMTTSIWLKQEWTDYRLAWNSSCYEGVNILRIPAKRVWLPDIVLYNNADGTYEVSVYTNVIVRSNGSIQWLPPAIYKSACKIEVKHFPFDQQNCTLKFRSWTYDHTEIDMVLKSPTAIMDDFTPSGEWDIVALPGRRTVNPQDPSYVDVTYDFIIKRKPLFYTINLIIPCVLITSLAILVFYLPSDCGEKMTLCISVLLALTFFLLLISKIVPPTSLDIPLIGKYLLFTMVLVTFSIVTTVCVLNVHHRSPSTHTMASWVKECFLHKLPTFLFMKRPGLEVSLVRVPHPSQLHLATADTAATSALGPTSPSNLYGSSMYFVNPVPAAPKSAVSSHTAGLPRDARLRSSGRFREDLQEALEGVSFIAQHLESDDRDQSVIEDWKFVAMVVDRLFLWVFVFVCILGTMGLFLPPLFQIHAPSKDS
Neuronal acetylcholine receptors; alpha-3/beta-4, alpha-5, beta-2 (Homo sapiens), sequence (P17787 whole entry, looked up): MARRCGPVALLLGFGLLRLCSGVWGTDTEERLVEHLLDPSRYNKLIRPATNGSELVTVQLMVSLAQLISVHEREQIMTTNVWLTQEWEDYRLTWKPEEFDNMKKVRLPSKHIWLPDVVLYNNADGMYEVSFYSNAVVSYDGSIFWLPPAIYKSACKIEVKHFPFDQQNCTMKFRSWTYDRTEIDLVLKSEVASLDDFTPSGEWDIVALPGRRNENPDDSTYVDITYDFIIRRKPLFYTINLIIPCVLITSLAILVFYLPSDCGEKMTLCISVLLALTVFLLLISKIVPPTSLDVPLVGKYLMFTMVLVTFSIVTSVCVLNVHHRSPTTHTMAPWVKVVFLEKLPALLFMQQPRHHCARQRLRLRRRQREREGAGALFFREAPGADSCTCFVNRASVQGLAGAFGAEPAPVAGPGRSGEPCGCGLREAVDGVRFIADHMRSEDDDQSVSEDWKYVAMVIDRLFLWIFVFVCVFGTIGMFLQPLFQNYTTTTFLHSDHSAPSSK
Neuronal acetylcholine receptors; alpha-3/beta-4, alpha-5, beta-2 (Homo sapiens), sequence (P30532 whole entry, looked up): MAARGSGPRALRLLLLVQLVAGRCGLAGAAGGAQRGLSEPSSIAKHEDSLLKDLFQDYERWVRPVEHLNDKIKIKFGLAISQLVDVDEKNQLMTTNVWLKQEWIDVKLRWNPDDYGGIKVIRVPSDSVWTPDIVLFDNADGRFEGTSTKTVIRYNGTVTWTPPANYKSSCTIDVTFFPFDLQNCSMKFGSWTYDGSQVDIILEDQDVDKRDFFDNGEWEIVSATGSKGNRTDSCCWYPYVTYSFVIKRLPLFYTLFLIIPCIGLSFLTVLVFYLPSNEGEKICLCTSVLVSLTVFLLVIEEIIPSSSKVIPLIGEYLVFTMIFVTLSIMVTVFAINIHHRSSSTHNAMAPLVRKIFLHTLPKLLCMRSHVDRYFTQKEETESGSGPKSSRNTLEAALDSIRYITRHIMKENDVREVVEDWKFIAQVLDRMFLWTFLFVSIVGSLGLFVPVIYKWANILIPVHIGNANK
Neuronal acetylcholine receptors; alpha-3/beta-4, alpha-5, beta-2 (Homo sapiens), sequence (P30926 whole entry, looked up): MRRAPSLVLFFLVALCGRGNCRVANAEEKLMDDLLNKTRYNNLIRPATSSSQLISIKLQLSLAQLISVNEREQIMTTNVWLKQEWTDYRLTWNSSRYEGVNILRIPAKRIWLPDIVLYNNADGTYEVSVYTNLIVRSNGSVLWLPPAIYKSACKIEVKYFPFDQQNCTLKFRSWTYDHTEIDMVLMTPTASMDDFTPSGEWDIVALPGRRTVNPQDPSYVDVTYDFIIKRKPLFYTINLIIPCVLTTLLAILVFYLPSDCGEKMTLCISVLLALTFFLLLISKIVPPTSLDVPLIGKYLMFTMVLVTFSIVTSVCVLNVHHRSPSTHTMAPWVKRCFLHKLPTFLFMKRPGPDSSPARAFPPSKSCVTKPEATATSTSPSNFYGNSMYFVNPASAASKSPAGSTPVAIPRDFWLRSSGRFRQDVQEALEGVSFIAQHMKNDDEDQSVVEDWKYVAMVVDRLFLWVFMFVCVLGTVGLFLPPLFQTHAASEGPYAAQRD
Neuronal acetylcholine receptors; alpha-3/beta-4, alpha-5, beta-2 (Homo sapiens), sequence (P32297 whole entry, looked up): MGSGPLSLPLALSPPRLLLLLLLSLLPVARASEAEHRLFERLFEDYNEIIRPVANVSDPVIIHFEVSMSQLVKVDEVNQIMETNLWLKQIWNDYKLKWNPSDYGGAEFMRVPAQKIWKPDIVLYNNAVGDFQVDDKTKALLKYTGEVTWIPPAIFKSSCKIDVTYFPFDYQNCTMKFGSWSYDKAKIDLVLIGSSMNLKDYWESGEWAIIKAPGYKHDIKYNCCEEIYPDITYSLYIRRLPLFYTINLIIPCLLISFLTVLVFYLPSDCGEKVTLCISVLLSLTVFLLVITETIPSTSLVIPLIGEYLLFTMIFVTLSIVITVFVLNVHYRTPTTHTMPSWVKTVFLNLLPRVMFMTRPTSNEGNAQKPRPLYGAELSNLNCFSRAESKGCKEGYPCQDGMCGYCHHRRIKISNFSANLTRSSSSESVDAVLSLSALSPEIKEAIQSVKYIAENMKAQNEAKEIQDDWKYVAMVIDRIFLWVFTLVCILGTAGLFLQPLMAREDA
Kappa-type opioid receptor (Homo sapiens), sequence (P41145 whole entry): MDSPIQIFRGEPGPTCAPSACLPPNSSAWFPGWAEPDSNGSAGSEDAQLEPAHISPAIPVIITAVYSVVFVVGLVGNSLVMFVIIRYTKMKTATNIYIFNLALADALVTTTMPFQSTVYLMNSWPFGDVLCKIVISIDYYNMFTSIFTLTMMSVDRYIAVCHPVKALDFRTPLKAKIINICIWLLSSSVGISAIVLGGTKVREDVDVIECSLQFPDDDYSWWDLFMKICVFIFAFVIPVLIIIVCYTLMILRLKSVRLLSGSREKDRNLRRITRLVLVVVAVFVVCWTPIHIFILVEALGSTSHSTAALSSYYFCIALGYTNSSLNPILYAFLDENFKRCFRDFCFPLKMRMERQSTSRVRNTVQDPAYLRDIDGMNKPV
D(1B) dopamine receptor (Homo sapiens), sequence (P21918 whole entry): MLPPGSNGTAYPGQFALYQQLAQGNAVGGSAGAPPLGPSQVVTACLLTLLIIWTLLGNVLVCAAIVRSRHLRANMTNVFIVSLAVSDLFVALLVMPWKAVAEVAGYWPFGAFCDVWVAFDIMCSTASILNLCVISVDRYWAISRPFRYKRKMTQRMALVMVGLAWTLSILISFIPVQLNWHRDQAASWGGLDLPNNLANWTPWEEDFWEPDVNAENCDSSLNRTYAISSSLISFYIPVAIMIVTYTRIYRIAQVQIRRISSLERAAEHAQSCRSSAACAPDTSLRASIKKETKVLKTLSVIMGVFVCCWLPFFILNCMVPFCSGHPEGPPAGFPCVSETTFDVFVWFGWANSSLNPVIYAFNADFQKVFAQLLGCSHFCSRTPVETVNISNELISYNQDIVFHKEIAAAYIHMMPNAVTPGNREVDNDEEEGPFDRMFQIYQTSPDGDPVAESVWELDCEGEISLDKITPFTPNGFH
5-hydroxytryptamine receptor 1E (Homo sapiens), sequence (P28566 whole entry): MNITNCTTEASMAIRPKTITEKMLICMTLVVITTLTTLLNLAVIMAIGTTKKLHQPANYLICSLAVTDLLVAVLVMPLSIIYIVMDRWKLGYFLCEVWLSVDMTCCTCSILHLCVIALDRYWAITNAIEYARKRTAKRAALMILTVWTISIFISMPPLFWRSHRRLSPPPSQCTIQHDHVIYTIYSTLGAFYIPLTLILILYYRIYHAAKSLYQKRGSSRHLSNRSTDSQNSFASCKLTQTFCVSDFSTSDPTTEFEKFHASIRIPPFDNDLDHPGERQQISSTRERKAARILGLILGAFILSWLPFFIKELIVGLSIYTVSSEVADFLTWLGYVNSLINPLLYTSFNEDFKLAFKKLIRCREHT
Beta-1 adrenergic receptor (Homo sapiens), sequence (P08588 whole entry, looked up): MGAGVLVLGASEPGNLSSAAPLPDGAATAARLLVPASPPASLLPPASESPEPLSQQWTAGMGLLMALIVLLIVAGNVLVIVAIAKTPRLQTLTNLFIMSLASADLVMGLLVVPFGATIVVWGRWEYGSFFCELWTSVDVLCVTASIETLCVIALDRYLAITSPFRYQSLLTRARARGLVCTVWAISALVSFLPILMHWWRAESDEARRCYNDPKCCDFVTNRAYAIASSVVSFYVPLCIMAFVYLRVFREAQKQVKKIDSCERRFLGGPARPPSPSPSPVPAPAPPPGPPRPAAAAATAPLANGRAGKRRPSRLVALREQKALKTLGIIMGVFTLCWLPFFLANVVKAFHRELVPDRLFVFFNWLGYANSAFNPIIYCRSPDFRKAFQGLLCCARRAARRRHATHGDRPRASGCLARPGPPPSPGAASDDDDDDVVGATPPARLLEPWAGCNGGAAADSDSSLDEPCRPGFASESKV

| Compound | Ki [1] [µM] | Ki [2] [nM] | Ki [3] [nM] | Activity [4] | inhibition [5] [%] | inhibition [6] [%] | inhibition [7] [%] | inhibition [8] [%] | inhibition [9] [%] | inhibition [10] [%] | inhibition [11] [%] | remaining at 1 h, 1 µM [12] [%] | inhibition (INH) [13] | inhibition (INH) [14] | inhibition (INH) (Cytochrome P450 1A2) [%] | inhibition [15] [%] | inhibition [16] [%] | inhibition [17] [%] | inhibition [18] [%] | inhibition [19] [%] | further results |
| --- | --- | --- | --- | --- | --- | --- | --- | --- | --- | --- | --- | --- | --- | --- | --- | --- | --- | --- | --- | --- | --- |
| CNC(=O)OCC[C@H]1C[C@@H]1c1cncc(OC[C@@H]2CCN2)c1 | > 10 | 0.6 | 441 | inactive | -8.2 | 6.3 | -1.5 | 2.5 | 15.5 | 18.2 | 19.1 | 98 | <= 25% | <= 25% | 80 |  |  |  |  |  |  |
| OCC[C@H]1C[C@@H]1c1cncc(OC[C@@H]2CCN2)c1 | 6.52 | 0.1 |  | inactive | 6.7 | 2.4 | 25.6 | -1.6 | -5.3 | 45.8 | 3.7 | 80 | <= 25% | <= 25% |  | 5.6 | 34.2 | 8.9 | 9.1 | 42.7 | inhibition [20]: -3.4%; inhibition [21]: 9.4% |
| COCC[C@H]1C[C@@H]1c1cncc(OC[C@@H]2CCN2)c1 | > 10 | 0.1 | 50.2 | inactive | 13.4 | 33.8 | 19.1 | -1.6 | 9.7 | 48.3 | 7.2 | 84 | <= 25% | <= 25% | 70 | 1.2 | 43.7 | 3.2 | 5.1 | 39.3 | inhibition [20]: -2%; inhibition [21]: -1.4% |
